Measurements collected from several papers.
Lines come from different studies, so protocols differ.
Target: Dual specificity protein kinase CLK1 (CLK1, Homo sapiens, UniProt P49759)
Method: competition with immobilised ligand

SMILES | assay | setting | remaining binding [%]
C[C@H](c1ccnc(Nc2nc3ccc(-c4cc(N(C)C)ncn4)cc3[nH]2)c1)N1CCN(C(=O)CC(F)(F)F)CC1 | cell-free assay | 0.1 µM | 90
C=CC(=O)N1CCC(C(=O)NCC(=O)N2CCN(c3nc(-c4cnc(N)nc4C(F)F)nc(N4CCOCC4)n3)CC2)CC1 | binding | 1 µM | 93
COc1cc(-c2cn(C3CCc4ccccc4N(CC(F)(F)F)C3=O)nn2)ccc1-n1ccc(C)n1 (centres unmarked) | cell-free assay | 1 µM | 87
COc1cnc(Nc2cccc(S(N)(=O)=O)c2)nc1N1CCN(c2ccccc2)C(=O)C1 | binding | 1 µM | 100
O=C(c1ccc(Nc2nccc(-c3cc4ccccc4s3)n2)cc1)N1CCC(N2CCCC2)CC1 | binding | 1 µM | 13
COc1ncc2cc3ccccc3nc2c1C#N | cell-free assay | 5 µM | 98
COc1cnc(Nc2cccc(S(N)(=O)=O)c2)nc1N1CCN(c2ccccc2)CC1 | binding | 1 µM | 96
COc1cc(-c2cn(C3CCc4c(F)cccc4N(CC(F)(F)F)C3=O)nn2)ccc1-n1cnc(C)c1 (centres unmarked) | cell-free assay | 1 µM | 77
O=C(Nc1c[nH]nc1C(=O)NC1CCNCC1)c1cc(F)cc(F)c1 | binding | 1 µM | 100
O=S(=O)(NC1CCC(c2cc(F)ccc2F)(S(=O)(=O)c2ccc(Cl)cc2)CC1)C(F)(F)F (centres unmarked) | cell-free assay | 1 µM | 78
O=C(c1ccc(Nc2ncc(Cl)c(-c3ccc(Cl)s3)n2)cc1)N1CCC(N2CCCC2)CC1 | binding | 1 µM | 3.9
CCN1CCN(Cc2ccc(C(=O)Nc3ccc(C)c(Oc4ccc5c(c4)CC(=O)N5)c3)cc2C(F)(F)F)CC1 | binding | 1 µM | 100
Nc1ncc2c(n1)-c1c([nH]c3ccc(C#CC4CC4)cc13)CCCC2 | binding | 1 µM | 100
Cc1cnc(Nc2ccc(C(=O)N3CCC(N4CCCC4)CC3)cc2)nc1-c1cc2ccccc2s1 | binding | 1 µM | 8.3
